The source made the active and inactive calls. The calls are words filed in the database; no cut-off is given here.
How the values were obtained:
[1] = target: Dual specificity protein kinase CLK4 (Homo sapiens, UniProt Q9HAZ1); assay: Inhibition of CLK4 (unknown origin)
[2] = target: T1, Peroxisome proliferator-activated receptor gamma (Homo sapiens, UniProt P37231); assay: Inhibition of peroxisome proliferator-activated receptors gamma (unknown origin)
T1 sequence (P37231 whole entry): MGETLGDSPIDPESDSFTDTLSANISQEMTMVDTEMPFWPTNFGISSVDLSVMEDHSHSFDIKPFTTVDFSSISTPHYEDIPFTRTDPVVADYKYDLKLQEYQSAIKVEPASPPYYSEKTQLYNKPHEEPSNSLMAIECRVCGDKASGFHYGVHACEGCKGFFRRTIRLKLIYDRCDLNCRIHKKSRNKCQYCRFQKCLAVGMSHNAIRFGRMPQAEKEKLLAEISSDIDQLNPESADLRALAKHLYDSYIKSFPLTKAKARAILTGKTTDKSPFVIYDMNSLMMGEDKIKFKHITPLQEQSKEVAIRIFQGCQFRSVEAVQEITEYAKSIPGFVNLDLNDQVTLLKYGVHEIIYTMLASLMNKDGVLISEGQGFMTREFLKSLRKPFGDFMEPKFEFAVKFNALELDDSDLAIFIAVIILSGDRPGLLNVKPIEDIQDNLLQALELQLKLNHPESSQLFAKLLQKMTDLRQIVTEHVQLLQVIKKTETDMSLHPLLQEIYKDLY
Summary of the method: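 Radioligand binding selectivity screen was run at 10 μM, mean of three determinations. Where inhibition exceeded 50%, full concentration-displacement curves were run in triplicate and IC50 was obtained by nonlinear least-squares regression.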

[3] = Cmax in C57Bl/6 mouse at 2 mg/kg, iv measured after 480 mins by LC-MS/MS analysis; format: ADME, organism-based; conditions: in vivo
Summary of the method: (§1)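 Male C57Bl/6 mice (20-25 g) given a single IV dose (2 mg/kg) or oral dose (10 mg/kg). Blood was sampled at 5, 15, 30, 60, 120, 240, 360 and 480 min and plasma prepared by centrifugation. Plasma drug levels were measured by LC/MS/MS. Values are mean (CV%), N=3.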

[4] = MRT in C57Bl/6 mouse at 2 mg/kg, iv measured after 480 mins by LC-MS/MS analysis; format: ADME, organism-based; conditions: in vivo; summary of the method: as §1
[5] = AUC in C57Bl/6 mouse at 10 mg/kg, po measured after 480 mins by LC-MS/MS analysis; format: ADME, organism-based; conditions: in vivo; summary of the method: as §1
[6] = Cmax in C57Bl/6 mouse at 10 mg/kg, po measured after 480 mins by LC-MS/MS analysis; format: ADME, organism-based; conditions: in vivo; summary of the method: as §1
[7] = MRT in C57Bl/6 mouse at 10 mg/kg, po measured after 480 mins by LC-MS/MS analysis; format: ADME, organism-based; conditions: in vivo; summary of the method: as §1
[8] = Oral biavailability in C57Bl/6 mouse at 10 mg/kg measured after 480 mins by LC-MS/MS analysis; format: ADME, organism-based; conditions: in vivo; summary of the method: as §1
[9] = Unbound fraction in C57Bl/6 mouse brain; format: ADME, tissue-based
Summary of the method: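 Plasma and brain binding were determined by equilibrium dialysis at 1 μM.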

[10] = Unbound brain concentration in C57Bl/6 mouse at 3 mg/kg, po administered for 1 hr; format: ADME, organism-based; conditions: in vivo
[11] = Unbound brain concentration in C57Bl/6 mouse at 1 mg/kg, po administered for 1 hr; format: ADME, organism-based; conditions: in vivo
[12] = target: Leucine-rich repeat serine/threonine-protein kinase 2 (Mus musculus) (UniProt Q5S006); assay: In vivo inhibition of LRRK2 in C57Bl/6 mouse brain assessed as reduction in pSer935 LRRK2 administered for 11 days and measured after 4 hrs by Western blotting analysis; format: functional, organism-based; conditions: dose 3-120 mg/kg, time 11.0 day
Summary of the method: (§2)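 Male C57Bl/6 mice, singly housed on a reversed light cycle. Fed drug diet targeted to 3, 10, 30, 60 or 120 mg/kg/day (assuming 3 g/day intake), or untreated diet, for 11 days. Killed 4, 8 or 24 h after dark-cycle onset, n = 5 per group. Cortex immunoblotted for pSer935/total LRRK2 and total LRRK2/GAPDH. Total LRRK2 detected with MJFF2 antibody.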

[13] = target: Leucine-rich repeat serine/threonine-protein kinase 2 (Mus musculus) (UniProt Q5S006); assay: In vivo inhibition of LRRK2 in C57Bl/6 mouse brain assessed as reduction in pSer935 LRRK2 at 10 to 120 mg/kg administered for 11 days and measured for 8 to 24 hrs by Western blotting analysis; format: functional, organism-based; conditions: dose 10-120 mg/kg, time 11.0 day; summary of the method: as §2
[14] = target: Leucine-rich repeat serine/threonine-protein kinase 2 (Mus musculus) (UniProt Q5S006); assay: In vivo inhibition of LRRK2 in C57Bl/6 mouse kidney assessed as total LRRK2 protein level at 30 to 120 mg/kg administered for 11 days and measured after 24 hrs by Western blotting analysis; format: functional, organism-based; conditions: dose 30-120 mg/kg, time 11.0 day
Summary of the method: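 Same 11-day in-diet design in male C57Bl/6 mice: 3-120 mg/kg/day or untreated diet, killed 4, 8 or 24 h after dark-cycle onset, n = 5 per group. Kidneys dissected for Western blot of pSer935 and total LRRK2, with total LRRK2 detected by MJFF-2 antibody.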

[15] = Unbound brain concentration in C57Bl/6 mouse administered for 11 days; format: ADME, tissue-based; conditions: in vivo, 264 h, dose 3-100 mg/kg, time 11 day
Summary of the method: (§3)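 Male C57Bl/6 mice, singly housed on a reversed 12 h light cycle, were fed diet formulated to give 3, 10, 30, 60 or 120 mg/kg/day (assumes 3 g/day intake) or untreated diet for 11 days. Body weight and food intake were monitored. Spontaneous locomotion and rearing were recorded over 60 min. On day 11, mice were euthanized 4, 8 or 24 h after dark onset and plasma and brain drug levels measured; n = 5 per group.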

[16] = Unbound brain concentration in C57Bl/6 mouse administered for 11 days and measured after 24 hrs; format: ADME, tissue-based; conditions: in vivo, 264 h, time 11 day; summary of the method: as §3
[17] = Effect on spontaneous locomotor activity in C57Bl/6 mouse assessed as distance traveled administered for 11 days by truScan photo beam activity system analysis; format: toxicity; conditions: in vivo, 264 h, time 11 day; summary of the method: as §3
Mus musculus [18] = assay: Effect on behavioral phenotype in 11 weeks old MitoPark mouse assessed as decreased locomotor activity at 30 mg/kg/day administered for 6 weeks and measured after 60 mins truScan photo beam activity system analysis; format: functional, organism-based
Summary of the method: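 MitoPark mice, 5 weeks old, were allocated by baseline 60-min LMA to untreated diet or diet targeting 30 mg/kg/day (reformulated every 3 weeks). Wild-type littermates received vehicle diet. Body weight and food intake were recorded weekly. 60-min LMA (distance, rearing) was run at 8, 11, 14 and 17 weeks of age.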

Mus musculus [19] = assay: Effect on behavioral changes in 8 weeks old MitoPark mouse striatum assessed as HVA level at 30 mg/kg/day administered for 3 weeks by HPLC analysis; format: functional
Summary of the method: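 Striatum from MitoPark mice on diet targeting 30 mg/kg/day or vehicle diet (wild-type littermate controls) was homogenized by sonication in 0.1 M acid at 0.1 g/mL. Samples were held 60 min at 4 °C and centrifuged. Dopamine, DOPAC and HVA were measured by HPLC with electrochemical detection against a 3,4-DHBA internal standard and standard curves. Mean ± SEM.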

Mus musculus [20] = assay: Effect on histological changes in 20 weeks old MitoPark mouse kidney assessed as kidney darkening at 30 mg/kg/day administered for 15 weeks by hematoxylin and eosin staining based microscopic analysis; format: functional, organism-based
Summary of the method: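 MitoPark mice were fed diet targeting 30 mg/kg/day or vehicle for 15 weeks and euthanized at 20 weeks of age (n=5/group). Kidney and lung were fixed in 10% neutral buffered formalin, paraffin-embedded, sectioned at 5 µm, H&E-stained and examined microscopically.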

Sequence of Leucine-rich repeat serine/threonine-protein kinase 2 (Mus musculus) (Q5S006 whole entry): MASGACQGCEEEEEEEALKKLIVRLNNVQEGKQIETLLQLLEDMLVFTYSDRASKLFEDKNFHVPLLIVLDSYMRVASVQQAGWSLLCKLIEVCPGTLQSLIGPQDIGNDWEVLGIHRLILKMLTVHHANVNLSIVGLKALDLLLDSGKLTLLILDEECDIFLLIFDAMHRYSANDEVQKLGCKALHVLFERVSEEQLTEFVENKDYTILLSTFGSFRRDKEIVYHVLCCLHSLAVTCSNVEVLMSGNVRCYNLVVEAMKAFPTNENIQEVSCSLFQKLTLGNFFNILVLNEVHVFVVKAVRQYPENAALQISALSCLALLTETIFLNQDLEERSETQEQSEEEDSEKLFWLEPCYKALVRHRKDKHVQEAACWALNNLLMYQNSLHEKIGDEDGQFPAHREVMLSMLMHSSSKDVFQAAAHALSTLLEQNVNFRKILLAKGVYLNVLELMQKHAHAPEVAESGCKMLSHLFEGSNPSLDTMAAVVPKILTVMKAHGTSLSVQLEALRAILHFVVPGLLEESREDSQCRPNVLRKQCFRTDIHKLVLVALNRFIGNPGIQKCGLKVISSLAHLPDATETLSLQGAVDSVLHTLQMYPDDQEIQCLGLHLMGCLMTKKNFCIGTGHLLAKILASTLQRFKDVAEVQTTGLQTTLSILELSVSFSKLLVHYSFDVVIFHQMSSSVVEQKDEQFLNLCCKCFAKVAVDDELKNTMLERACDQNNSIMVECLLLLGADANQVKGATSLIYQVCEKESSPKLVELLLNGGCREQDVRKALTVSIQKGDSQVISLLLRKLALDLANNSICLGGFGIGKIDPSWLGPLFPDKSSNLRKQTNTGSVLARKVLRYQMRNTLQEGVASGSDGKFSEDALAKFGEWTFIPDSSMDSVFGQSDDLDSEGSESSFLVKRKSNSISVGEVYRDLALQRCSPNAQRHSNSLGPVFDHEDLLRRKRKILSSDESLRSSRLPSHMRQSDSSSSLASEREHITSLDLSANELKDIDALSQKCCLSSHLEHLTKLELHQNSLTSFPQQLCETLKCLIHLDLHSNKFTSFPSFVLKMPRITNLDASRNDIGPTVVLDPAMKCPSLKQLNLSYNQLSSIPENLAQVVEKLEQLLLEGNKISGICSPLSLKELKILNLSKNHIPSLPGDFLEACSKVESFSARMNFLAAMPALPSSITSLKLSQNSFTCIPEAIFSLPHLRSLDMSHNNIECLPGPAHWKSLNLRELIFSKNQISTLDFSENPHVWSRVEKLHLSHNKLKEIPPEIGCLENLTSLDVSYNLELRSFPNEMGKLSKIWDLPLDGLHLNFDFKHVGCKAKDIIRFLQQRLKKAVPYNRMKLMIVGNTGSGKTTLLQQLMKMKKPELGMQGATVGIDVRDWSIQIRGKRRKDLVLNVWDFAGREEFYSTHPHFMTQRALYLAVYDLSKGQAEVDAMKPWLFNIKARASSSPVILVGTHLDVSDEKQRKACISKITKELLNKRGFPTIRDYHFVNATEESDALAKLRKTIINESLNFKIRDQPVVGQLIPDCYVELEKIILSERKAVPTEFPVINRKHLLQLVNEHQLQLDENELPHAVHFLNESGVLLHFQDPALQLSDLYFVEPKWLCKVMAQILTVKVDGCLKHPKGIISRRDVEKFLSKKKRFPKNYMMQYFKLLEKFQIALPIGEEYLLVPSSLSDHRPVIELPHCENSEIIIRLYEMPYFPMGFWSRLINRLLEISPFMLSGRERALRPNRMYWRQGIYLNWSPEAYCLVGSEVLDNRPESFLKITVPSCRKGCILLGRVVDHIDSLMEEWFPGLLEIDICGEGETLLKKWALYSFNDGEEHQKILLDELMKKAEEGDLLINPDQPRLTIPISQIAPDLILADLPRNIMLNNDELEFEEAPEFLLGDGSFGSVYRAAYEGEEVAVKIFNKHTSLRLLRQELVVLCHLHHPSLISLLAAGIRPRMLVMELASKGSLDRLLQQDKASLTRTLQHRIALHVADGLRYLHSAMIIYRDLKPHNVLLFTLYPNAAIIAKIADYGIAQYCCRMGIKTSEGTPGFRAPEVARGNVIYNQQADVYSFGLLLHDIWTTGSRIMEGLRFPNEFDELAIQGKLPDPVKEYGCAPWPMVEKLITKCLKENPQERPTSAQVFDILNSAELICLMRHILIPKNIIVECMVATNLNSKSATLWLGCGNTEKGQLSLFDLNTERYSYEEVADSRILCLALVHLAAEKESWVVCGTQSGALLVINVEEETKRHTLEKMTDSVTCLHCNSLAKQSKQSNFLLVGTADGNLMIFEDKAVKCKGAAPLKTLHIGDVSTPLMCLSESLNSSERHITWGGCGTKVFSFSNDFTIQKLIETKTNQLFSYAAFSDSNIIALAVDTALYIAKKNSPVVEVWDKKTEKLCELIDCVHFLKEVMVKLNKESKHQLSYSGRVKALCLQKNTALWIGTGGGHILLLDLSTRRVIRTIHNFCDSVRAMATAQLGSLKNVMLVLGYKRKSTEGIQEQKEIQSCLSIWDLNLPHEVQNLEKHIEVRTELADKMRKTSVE
Sequence of Dual specificity protein kinase CLK4 (Q9HAZ1 whole entry): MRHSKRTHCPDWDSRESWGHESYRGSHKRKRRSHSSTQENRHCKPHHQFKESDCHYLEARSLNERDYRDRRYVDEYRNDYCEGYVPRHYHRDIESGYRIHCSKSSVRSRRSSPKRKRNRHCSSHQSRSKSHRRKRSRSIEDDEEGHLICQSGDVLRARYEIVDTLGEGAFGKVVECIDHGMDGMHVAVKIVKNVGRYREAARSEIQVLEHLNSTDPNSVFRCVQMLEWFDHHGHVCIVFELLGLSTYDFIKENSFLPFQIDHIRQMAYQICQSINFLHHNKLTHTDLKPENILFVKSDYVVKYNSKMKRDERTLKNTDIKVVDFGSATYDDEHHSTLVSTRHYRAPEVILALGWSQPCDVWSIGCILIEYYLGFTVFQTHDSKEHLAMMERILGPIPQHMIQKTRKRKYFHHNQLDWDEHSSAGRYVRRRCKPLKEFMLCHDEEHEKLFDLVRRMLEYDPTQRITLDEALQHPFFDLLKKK

C[C@@H]1CN(c2cc(-c3n[nH]c4ccc(OC5(C)CC5)cc34)ncn2)C[C@H](C)O1 [MLi-2]
IC50 [1]: 0.225 µM
IC50 [2]: 6.5 µM
Cmax [3]: 716 nM
MRT [4]: 2.7 h
AUC at 8 h [5]: 1.5 µM·h
Cmax [6]: 298 nM
MRT [7]: 11 h
bioavailability [8]: 45%
fraction unbound [9]: 0.009
Drug uptake(free) [10]: 2.4 nM
Drug uptake(free) [11]: 0.6 nM
inhibition [12]: Dose-Dependent Effect
inhibition [13]: Active
inhibition [14]: Active
Drug uptake(free) [15]: Dose-Dependent Effect
Drug uptake(free) [16]: Active
Activity [17]: Non-Toxic
Activity (Mus musculus [18]): Active
Activity (Mus musculus [19]): 267.6 ng/g
Activity (Mus musculus [20]): inactive

From ChEMBL document CHEMBL5653623 (J Pharmacol Exp Ther, 2015)
